Experimental data from different studies.
Observed: cell growth or viability

O=C(NO)c1ccc(CNc2nc3cccc(-c4ccc5c(c4)OCO5)n3n2)cc1  GI50 (NCI-H322M; SRB): 600 nM
C#Cc1cccc(Nc2ncnc3cc(OCCOC)c(OCCOC)cc23)c1  IC50 (NCI-H1975; MTT; 72 h): 55 µM
NC(=O)c1ccc(Oc2ccc(C(=O)C(Cl)Cl)cc2[N+](=O)[O-])cc1  inhibition (NCI-H1975; MTT; 2.5 µM): 97.2%
N[C@H]1CC[C@H](N[C@@H]2C[C@H]2c2ccccc2)CC1  IC50 (HEK293; resazurin): 120 µM
Cc1ncc(CN2CCc3ccccc3C2)c2cc(C(=O)c3ccc4c(c3)OCCO4)oc12  IC50 (NCI-H1975; MTT; 72 h): 29.5 µM
C=CC(=O)NC1CCN(c2ncc3ncnc(Nc4ccc(Oc5ccc6c(c5)ncn6C)c(C)c4)c3n2)CC1  EC50 (NCI-H322): 471 nM
CC(C)Oc1ccc(S(=O)(=O)c2ccc(Oc3cc(OCC(N)=O)c(C(=O)C(Cl)Cl)cc3[N+](=O)[O-])cc2)cc1  IC50 (HEK293; MTT; 72 h): 1.22 µM
C=CC(=O)Nc1cc(Nc2nccc(-c3cn(C)c4ccccc34)n2)c(OC)cc1N(C)CCN(C)C  inhibition (NCI-H1975; MTT; 0.5 µM, 72 h): 69.6%
CN(C)C/C=C/C(=O)Nc1cc2c(Nc3ccc(F)c(Cl)c3)ncnc2cc1O[C@H]1CCOC1  IC50 (NCI-H1975; MTT; 72 h): 30.5 µM
O=C(c1ccccc1)c1ccc(Oc2ccc(C(=O)C(Cl)Cl)cc2[N+](=O)[O-])cc1  inhibition (NCI-H1975; MTT; 2.5 µM): 97.8%
C=C(F)C(=O)N1CCN(c2nc(OC[C@@H]3CCCN3C)nc3c2CCN(c2cccc4cccc(Cl)c24)C3)C[C@@H]1CC#N  IC50 (SW1463; ATP luminescence; 3D culture): 0.00422 µM
O=C1CC[C@@H](COc2ccc(C(=O)C(Cl)Cl)cc2[N+](=O)[O-])N1  inhibition (NCI-H1975; MTT; 2.5 µM): 96.7%
Cc1sc2c(c1C)C(c1ccc(Cl)cc1)=N[C@@H](CC(=O)NCCCCCCCCNC(=O)COc1cccc3c1C(=O)N(C1CCC(=O)NC1=O)C3=O)c1nnc(C)n1-2 (stereo partly drawn)  IC50 (SET-2; ATP luminescence): 0.035 µM
CC(=O)Nc1ccc(Oc2ccc(C(=O)C(Cl)Cl)cc2[N+](=O)[O-])cc1  inhibition (NCI-H1975; MTT; 2.5 µM): 88.3%
CC(C)c1ccccc1[C@@H]1CCCN1C1CC2(CCN(c3ccc(C(=O)NS(=O)(=O)c4ccc(NC[C@H]5CC[C@](C)(O)CC5)c([N+](=O)[O-])c4)c(Oc4cnc5[nH]ccc5c4)c3)CC2)C1  IC50 (Rec1; ATP luminescence; 48 h): 0.183 µM
